Reference: article PMC355911 (Journal of Insect Science, 2002)

How the values were obtained:
CfEcR/CfUSP = target: T1, CfEcR/CfUSP (Choristoneura fumiferana, UniProt O77255); assay: UV-irradiation of receptor complex with ligand, then [3H]ponasterone A binding; details: ligand 100 nM, 350 nm for 20 min, [3H]ponA 2.55 nM
T1 sequence (O77255 1-541): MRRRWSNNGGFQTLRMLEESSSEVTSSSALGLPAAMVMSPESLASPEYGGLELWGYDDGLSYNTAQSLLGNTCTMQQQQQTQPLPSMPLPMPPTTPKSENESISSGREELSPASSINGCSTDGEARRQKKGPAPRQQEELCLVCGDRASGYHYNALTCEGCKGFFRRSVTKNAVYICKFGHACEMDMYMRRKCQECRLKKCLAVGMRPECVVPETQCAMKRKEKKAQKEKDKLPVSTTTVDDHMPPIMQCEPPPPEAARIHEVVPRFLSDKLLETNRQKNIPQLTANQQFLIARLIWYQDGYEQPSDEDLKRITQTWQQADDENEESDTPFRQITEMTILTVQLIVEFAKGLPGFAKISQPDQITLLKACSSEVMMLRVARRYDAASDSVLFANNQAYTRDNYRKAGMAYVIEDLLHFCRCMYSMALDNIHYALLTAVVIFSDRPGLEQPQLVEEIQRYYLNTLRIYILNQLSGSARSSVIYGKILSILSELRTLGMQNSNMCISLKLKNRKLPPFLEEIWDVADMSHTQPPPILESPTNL
T1 sequence (O76202 1-472 partner): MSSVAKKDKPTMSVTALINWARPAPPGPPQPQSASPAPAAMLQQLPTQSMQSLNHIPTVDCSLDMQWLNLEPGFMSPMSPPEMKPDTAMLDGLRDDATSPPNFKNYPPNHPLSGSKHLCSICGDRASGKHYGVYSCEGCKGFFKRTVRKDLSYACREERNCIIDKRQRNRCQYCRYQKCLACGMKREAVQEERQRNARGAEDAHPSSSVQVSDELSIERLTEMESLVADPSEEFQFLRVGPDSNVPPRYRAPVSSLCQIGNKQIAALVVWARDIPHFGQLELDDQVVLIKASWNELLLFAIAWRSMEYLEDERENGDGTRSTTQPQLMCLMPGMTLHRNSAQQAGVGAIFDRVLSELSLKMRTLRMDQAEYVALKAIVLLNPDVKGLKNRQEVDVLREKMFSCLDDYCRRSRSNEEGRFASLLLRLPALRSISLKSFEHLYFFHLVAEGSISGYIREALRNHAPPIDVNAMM

DmEcR/DmUSP = target: T2, DmEcR/DmUSP (Drosophila melanogaster, UniProt P34021); assay: UV-irradiation of receptor complex with ligand, then [3H]ponasterone A binding; details: ligand 100 nM, 350 nm for 20 min, [3H]ponA 2.55 nM
T2 sequence (P34021 1-878): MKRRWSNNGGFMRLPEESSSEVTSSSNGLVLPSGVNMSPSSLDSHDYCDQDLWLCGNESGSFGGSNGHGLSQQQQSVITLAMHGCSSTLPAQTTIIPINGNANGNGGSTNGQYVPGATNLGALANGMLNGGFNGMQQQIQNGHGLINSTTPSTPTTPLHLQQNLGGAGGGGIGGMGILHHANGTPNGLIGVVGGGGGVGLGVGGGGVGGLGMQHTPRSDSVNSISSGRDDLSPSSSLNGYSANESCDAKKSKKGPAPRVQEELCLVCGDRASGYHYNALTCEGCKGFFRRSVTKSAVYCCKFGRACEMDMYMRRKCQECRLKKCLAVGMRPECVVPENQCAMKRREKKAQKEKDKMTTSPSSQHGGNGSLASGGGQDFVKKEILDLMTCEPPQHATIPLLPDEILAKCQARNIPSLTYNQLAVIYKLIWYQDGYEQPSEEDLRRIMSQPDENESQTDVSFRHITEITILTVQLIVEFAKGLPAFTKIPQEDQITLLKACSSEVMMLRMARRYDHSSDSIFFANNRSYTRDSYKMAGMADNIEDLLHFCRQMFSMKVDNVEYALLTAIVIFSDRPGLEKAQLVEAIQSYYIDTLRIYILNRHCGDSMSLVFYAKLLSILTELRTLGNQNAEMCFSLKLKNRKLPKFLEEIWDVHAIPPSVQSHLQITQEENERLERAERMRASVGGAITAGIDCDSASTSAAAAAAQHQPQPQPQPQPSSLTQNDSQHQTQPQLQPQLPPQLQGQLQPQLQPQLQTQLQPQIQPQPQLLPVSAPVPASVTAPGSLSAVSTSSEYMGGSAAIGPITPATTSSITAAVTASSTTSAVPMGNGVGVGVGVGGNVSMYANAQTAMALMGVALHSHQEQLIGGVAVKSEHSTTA
T2 sequence (P20153 1-508 partner): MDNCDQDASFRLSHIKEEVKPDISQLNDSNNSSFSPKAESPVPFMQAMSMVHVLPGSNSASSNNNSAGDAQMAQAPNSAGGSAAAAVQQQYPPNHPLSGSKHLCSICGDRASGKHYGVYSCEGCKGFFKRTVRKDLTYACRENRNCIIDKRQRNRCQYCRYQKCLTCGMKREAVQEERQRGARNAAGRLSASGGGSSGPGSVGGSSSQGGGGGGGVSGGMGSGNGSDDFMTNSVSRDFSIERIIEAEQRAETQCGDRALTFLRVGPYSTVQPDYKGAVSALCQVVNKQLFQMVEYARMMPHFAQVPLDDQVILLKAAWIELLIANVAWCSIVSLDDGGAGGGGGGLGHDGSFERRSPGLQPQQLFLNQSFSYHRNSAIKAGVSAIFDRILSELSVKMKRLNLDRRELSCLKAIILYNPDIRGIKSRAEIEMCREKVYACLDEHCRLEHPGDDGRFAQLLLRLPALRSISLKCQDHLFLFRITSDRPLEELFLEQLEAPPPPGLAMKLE
In short: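 Crude extracts of bacterially expressed DmEcR/DmUSP were incubated with 100 nM ligand at 7°C for 16 h to equilibrium. Samples were irradiated in quartz tubes on a merry-go-round at 350 nm for 20 min, with non-irradiated controls. Unbound steroid was stripped with fatty-acid-free BSA plus dextran-coated charcoal (10 mM Tris/HCl, pH 7.2), 5 min ice-cold, then spun at 13,000 × g. Supernatant was equilibrated with 2.55 nM [3H]ponA at 7°C, DCC-stripped again, and scintillation-counted. Duplicates.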

SMILES	binding capacity for [3H]ponasterone A after irradiation with ligand (in words) (CfEcR/CfUSP; listed as 20E)	binding capacity for [3H]ponasterone A after irradiation with ligand (in words) (DmEcR/DmUSP; listed as 20E)	binding capacity for [3H]ponasterone A after irradiation with ligand (in words) (CfEcR/CfUSP)	binding capacity for [3H]ponasterone A after irradiation with ligand (in words) (DmEcR/DmUSP)
CC(C)(O)CC[C@@H](O)[C@](C)(O)[C@H]1CC[C@@]2(O)C3=CC(=O)[C@@H]4C[C@@H](O)[C@@H](O)C[C@]4(C)[C@H]3CC[C@]12C [compound 1, 20-hydroxyecdysone]	no blocking	no blocking	–	–
CC(C)CC[C@@H](O)[C@](C)(O)[C@H]1CC[C@@]2(O)C3=CC(=O)[C@@H]4C[C@@H](O)[C@@H](O)C[C@]4(C)C3=CC[C@]12C [compound 5, dacryhainansterone]	–	–	significantly reduced	significantly reduced
